Measurements reported in ChEMBL document CHEMBL5390224, “Design, synthesis, and biological evaluation of a novel series of 1,2,4-oxadiazole inhibitors of SLACK potassium channels: Identification of in vitro tool VU0935685” (Bioorg Med Chem, 2023).
pIC50: −log10 of the molar value. Activity calls are given as the source filed them. The rule behind the calls is not given here.

How the values were obtained:
Format in all cases: cell-based
HEK293 [1] = experiment: Inhibition of wild-type human SLACK expressed in HEK293 cells assessed as efficacy at 30 uM by thallium flux assay relative to control
Procedure, shortened: (§1)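 Stable monoclonal HEK293 lines (WT or A934T SLACK) plated 20,000 cells/well; loaded 1 h at room temperature with Thallo-AM dye, 1.25 mM probenecid, masking dye, 0.3% Pluronic F-127 in buffer with 2.7 mM RbCl, pH 7.3. Compound preincubated 120 s, then Tl2SO4 stimulus (2.5 mM); fluorescence read 120 s. Concentration–response 1.5 nM–30 μM in half-log steps, ≥3 replicate wells.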

HEK293 [2] = experiment: Activation of wild-type human SLACK expressed in HEK293 cells assessed as efficacy at 30 uM by thallium flux assay relative to control
HEK293 [3] = experiment: Inhibition of wild-type human SLACK expressed in HEK293 cells by thallium flux assay; procedure, shortened: as §1
CHO = experiment: Inhibition of wild-type human SLACK expressed in CHO cells assessed as efficacy at 30 uM by whole cell voltage clamp electrophysiology assay; conditions: Cricetulus griseus
[4] = Inhibition of wild-type human SLACK expressed in CHO cells by whole cell voltage clamp electrophysiology assay; conditions: Cricetulus griseus
Procedure, shortened: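 Automated whole-cell patch clamp at room temperature. External (mM): NaCl 105, KCl 4, MgCl2 1, CaCl2 5, HEPES 10, NMDG-Cl 40, pH 7.4. Internal: NaCl 70, KF 70, KCl 10, EGTA 5, HEPES 5, pH 7.2. Concentrations 0.125–30 μM in half-log steps, ≥3 cells per series.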

## CCOc1ncccc1S(=O)(=O)N1CC(c2nc(-c3ccc(F)cc3)no2)C1
HEK293 [1]
  Efficacy: 46%

## O=S(=O)(c1cccn2ncnc12)N1CC(c2nc(-c3ccc(F)cc3)no2)C1
HEK293 [2]
  Efficacy: 16%

## CCOc1ccccc1S(=O)(=O)N1CC(c2nc(-c3cccc(C(F)(F)F)c3)no2)C1
HEK293 [1]
  Efficacy: 48%

## Cc1ccc(S(=O)(=O)N2CC(c3nc(-c4ccsc4)no3)C2)cc1
HEK293 [3]
  inhibition: inactive
HEK293 [1]
  Efficacy: inactive

## CCOc1ccccc1S(=O)(=O)N1CC(c2nc(-c3ccc(Cl)cc3)no2)C1
HEK293 [1]
  Efficacy: 94%

## O=S(=O)(c1ccccc1N1CCCCC1)N1CC(c2nc(-c3ccc(F)cc3)no2)C1
HEK293 [1]
  Efficacy: 28%

## Cc1nc2c(S(=O)(=O)N3CC(c4nc(-c5ccc(F)cc5)no4)C3)cccn2n1
HEK293 [2]
  Efficacy: 16%

## O=S(=O)(c1cccn2cnnc12)N1CC(c2nc(-c3ccc(F)cc3)no2)C1
HEK293 [2]
  Efficacy: 14%

## CCOc1ccccc1S(=O)(=O)N1CC(c2nc(-c3ccccc3C)no2)C1
HEK293 [2]
  Efficacy: < 10%

## O=S(=O)(c1cccc(Cl)c1)N1CC(c2nc(-c3ccsc3)no2)C1
HEK293 [3]
  inhibition: inactive
HEK293 [1]
  Efficacy: inactive

## CCOc1ccccc1S(=O)(=O)N1CC(c2nc(-c3cccc(OC)c3)no2)C1
HEK293 [2]
  Efficacy: < 10%

## CCOc1ccccc1OC(=O)N1CC(c2nc(-c3ccsc3)no2)C1
HEK293 [2]; filed as activator
  Efficacy: 50%

## CCOc1ccccc1S(=O)(=O)C1CN(c2nc(-c3ccc(F)cc3)no2)C1
HEK293 [1]
  Efficacy: 24%

## CCOc1ccccc1S(=O)(=O)N1CC(c2nc(-c3ccccn3)no2)C1
HEK293 [3]
  inhibition: inactive
HEK293 [1]
  Efficacy: inactive

## O=S(=O)(c1ccccc1C(F)(F)F)N1CC(c2nc(-c3ccsc3)no2)C1
HEK293 [2]
  Efficacy: 36%

## CCCCOc1ccccc1S(=O)(=O)N1CC(c2nc(-c3ccsc3)no2)C1
HEK293 [3]
  inhibition: inactive
HEK293 [1]
  Efficacy: inactive

## O=S(=O)(c1cccc(F)c1)N1CC(c2nc(-c3ccsc3)no2)C1
HEK293 [2]
  Efficacy: 24%

## CCOc1ccccc1S(=O)(=O)N1CC(c2nc(-c3cccc(F)c3)no2)C1
HEK293 [3]
  inhibition: inactive
HEK293 [1]
  Efficacy: inactive

## CCOc1ccccc1S(=O)(=O)[C@H]1C[C@H](c2nc(-c3ccc(F)cc3)no2)C1
HEK293 [1]
  Efficacy: 52%

## CCOc1ccccc1S(=O)(=O)N1CC(c2nc(-c3ccco3)no2)C1
HEK293 [1]
  Efficacy: 44%

## O=S(=O)(c1ccccc1N1CCCC1)N1CC(c2nc(-c3ccc(F)cc3)no2)C1
HEK293 [1]
  Efficacy: 92%

## CCOc1ccccc1S(=O)(=O)N1CC(c2nc(-c3ccncc3)no2)C1
HEK293 [3]
  inhibition: inactive
HEK293 [1]
  Efficacy: inactive

## CCOc1ccccc1C(=O)N1CC(c2nc(-c3ccsc3)no2)C1
HEK293 [2]
  Efficacy: 18%

## CCOc1ccccc1S(=O)(=O)N1CC(C)(c2nc(-c3ccc(F)cc3)no2)C1
HEK293 [2]
  Efficacy: 14%

## CCOc1ccccc1S(=O)(=O)N1CC(c2nc(-c3ccc(F)cc3)c[nH]2)C1
HEK293 [2]
  Efficacy: 34%

## Cc1cccc(S(=O)(=O)N2CC(c3nc(-c4ccsc4)no3)C2)c1
HEK293 [2]
  Efficacy: < 10%

## O=S(=O)(c1ccccc1Cl)N1CC(c2nc(-c3ccsc3)no2)C1
HEK293 [2]; filed as activator
  Efficacy: 47%

## CCOc1ccccc1S(=O)(=O)N1CC(c2nc(-c3ccccc3)no2)C1
HEK293 [1]
  Efficacy: 51%

## CCOc1ccccc1NC(=O)N1CC(c2nc(-c3ccsc3)no2)C1
HEK293 [2]
  Efficacy: < 10%

## CCOc1ccccc1S(=O)(=O)N1CC(c2nc(-c3ccccc3C(F)(F)F)no2)C1
HEK293 [2]; filed as activator
  Efficacy: 66%

## CCOc1ccccc1S(=O)(=O)N1CC(c2nc(-c3nccs3)no2)C1
HEK293 [3]
  inhibition: inactive
HEK293 [1]
  Efficacy: inactive

## CCOc1ccccc1S(=O)(=O)N1CC(c2nc(-c3ncccn3)no2)C1
HEK293 [3]
  inhibition: inactive
HEK293 [1]
  Efficacy: inactive

## CCOc1ccccc1S(=O)(=O)N1CC(c2nc(-c3cccc(C)c3)no2)C1
HEK293 [1]
  Efficacy: < 10%

## O=S(=O)(c1cccc(C(F)(F)F)c1)N1CC(c2nc(-c3ccsc3)no2)C1
HEK293 [2]; filed as activator
  Efficacy: 61%

## Cc1cn2cccc(S(=O)(=O)N3CC(c4nc(-c5ccc(F)cc5)no4)C3)c2n1
HEK293 [2]
  Efficacy: 19%

## CCOc1ccccc1S(=O)(=O)N1CC(c2ncc(-c3ccc(F)cc3)o2)C1
HEK293 [2]
  Efficacy: 37%

## CCOc1ccccc1S(=O)(=O)N1CC(c2nnc(-c3ccc(F)cc3)o2)C1
HEK293 [2]
  Efficacy: < 10%

## CCOc1ccccc1S(=O)(=O)N1CC(c2cc(-c3ccc(F)cc3)on2)C1
HEK293 [3]
  inhibition: inactive
HEK293 [1]
  Efficacy: inactive

## CCOc1ccccc1S(=O)(=O)N1CC(c2cn(-c3ccc(F)cc3)nn2)C1
HEK293 [2]; filed as activator
  Efficacy: 41%

## O=S(=O)(c1ccccc1OCC1CCC1)N1CC(c2nc(-c3ccc(F)cc3)no2)C1
HEK293 [1]
  Efficacy: 88%

## O=S(=O)(c1ccccc1OC1COC1)N1CC(c2nc(-c3ccc(F)cc3)no2)C1
HEK293 [2]; filed as activator
  Efficacy: 43%

## O=S(=O)(c1ccccc1F)N1CC(c2nc(-c3ccsc3)no2)C1
HEK293 [2]
  Efficacy: 30%

## COc1cccc(S(=O)(=O)N2CC(c3nc(-c4ccsc4)no3)C2)c1
HEK293 [3]
  inhibition: inactive
HEK293 [1]
  Efficacy: inactive

## COc1ccc(Cl)cc1NC(=O)CN1CCN(S(=O)(=O)N2CCC(C)CC2)CC1
CHO
  Efficacy: 95%
[4]
  pIC50: 5.64

## CCOc1ccccc1S(=O)(=O)N1CC(c2noc(-c3ccc(F)cc3)n2)C1
HEK293 [1]
  Efficacy: 45%

## O=S(=O)(c1ccc(C(F)(F)F)cc1)N1CC(c2nc(-c3ccsc3)no2)C1
HEK293 [3]
  inhibition: inactive
HEK293 [1]
  Efficacy: inactive

## CCOc1ccccc1S(=O)(=O)N1CC(c2nnc(-c3ccc(F)cc3)[nH]2)C1
HEK293 [2]
  Efficacy: 31%

## CCOc1ccccc1CC(=O)N1CC(c2nc(-c3ccsc3)no2)C1
HEK293 [2]
  Efficacy: 37%

## CCOc1ccccc1S(=O)(=O)N1CC(F)(c2nc(-c3ccc(F)cc3)no2)C1
HEK293 [1]
  Efficacy: 98%

## O=S(=O)(c1cccn2ccnc12)N1CC(c2nc(-c3ccc(F)cc3)no2)C1
HEK293 [2]; filed as activator
  Efficacy: 48%

## CCNc1ccccc1S(=O)(=O)N1CC(c2nc(-c3ccsc3)no2)C1
HEK293 [3]
  inhibition: inactive
HEK293 [1]
  Efficacy: inactive

## O=S(=O)(c1ccccc1OCC1CC1)N1CC(c2nc(-c3ccc(F)cc3)no2)C1
HEK293 [1]
  Efficacy: 95%

## CCOc1ccccc1S(=O)(=O)N1CC(c2nc(-c3ccc(F)cn3)no2)C1
HEK293 [3]
  inhibition: inactive
HEK293 [1]
  Efficacy: inactive

## CCCc1ccccc1S(=O)(=O)N1CC(c2nc(-c3ccsc3)no2)C1
HEK293 [1]
  Efficacy: 79%

## CCOc1ccccc1S(=O)(=O)N1CC(c2nc(-c3ccccc3Cl)no2)C1
HEK293 [1]
  Efficacy: 81%

## CCOc1ccccc1S(=O)(=O)N1CC(c2nc(-c3ccc(C)cc3)no2)C1
HEK293 [3]
  inhibition: inactive
HEK293 [1]
  Efficacy: inactive

## CCOc1ccccc1S(=O)(=O)c1ccc(-c2nc(-c3ccc(F)cc3)no2)cc1
HEK293 [3]
  inhibition: inactive
HEK293 [1]
  Efficacy: inactive

## CCOc1ccccc1S(=O)(=O)N1CC(c2nc(-c3ccccc3OC)no2)C1
HEK293 [2]
  Efficacy: 18%

## CCOc1ccccc1S(=O)(=O)N1CC(c2cc(-c3ccc(F)cc3)n[nH]2)C1
HEK293 [2]
  Efficacy: 24%

## O=S(=O)(c1ccc(Cl)cc1)N1CC(c2nc(-c3ccsc3)no2)C1
HEK293 [3]
  inhibition: inactive
HEK293 [1]
  Efficacy: inactive

## Cc1nnc2c(S(=O)(=O)N3CC(c4nc(-c5ccc(F)cc5)no4)C3)cccn12
HEK293 [3]
  inhibition: inactive
HEK293 [1]
  Efficacy: inactive

## CCOc1ccccc1C(C)N1CC(c2nc(-c3ccsc3)no2)C1 (stereo not given)
HEK293 [2]
  Efficacy: < 10%

## O=S(=O)(c1ccc(F)cc1)N1CC(c2nc(-c3ccsc3)no2)C1
HEK293 [3]
  inhibition: inactive
HEK293 [1]
  Efficacy: inactive

## CCOc1ccccc1S(=O)(=O)[C@H]1C[C@@H](c2nc(-c3ccc(F)cc3)no2)C1
HEK293 [3]
  inhibition: inactive
HEK293 [1]
  Efficacy: inactive

## O=S(=O)(c1ccccc1OC1CCCC1)N1CC(c2nc(-c3ccc(F)cc3)no2)C1
HEK293 [1]
  Efficacy: 93%

## CCOc1ccccc1S(=O)(=O)N1CC(c2nc(-c3ccc(F)cc3)cn2C)C1
HEK293 [1]
  Efficacy: 47%

## CCOc1ccccc1S(=O)(=O)N1CC(c2cc(-c3ccc(F)cc3)no2)C1
HEK293 [3]
  inhibition: inactive
HEK293 [1]
  Efficacy: inactive

## CCOc1ccccc1S(=O)(=O)N1CC(c2nc(-c3cccnc3)no2)C1
HEK293 [3]
  inhibition: inactive
HEK293 [1]
  Efficacy: inactive

## O=S(=O)(c1cccc2ccoc12)N1CC(c2nc(-c3ccc(F)cc3)no2)C1
HEK293 [2]
  Efficacy: 37%

## CCOc1ccccc1CN1CC(c2nc(-c3ccsc3)no2)C1
HEK293 [2]
  Efficacy: 31%

## CCOc1ccccc1S(=O)(=O)N1CC(c2nc(-c3cccc(Cl)c3)no2)C1
HEK293 [3]
  inhibition: inactive
HEK293 [1]
  Efficacy: inactive

## CCOc1ccccc1S(=O)(=O)N1CC(c2nc(-c3ccccc3F)no2)C1
HEK293 [1]
  Efficacy: 88%
